What was measured:
A-431 = assay: Cytotoxicity against human A431 cells after 24 hrs by MTT assay; format: functional, cell-based; details: A-431, 24 h
How it was run: (§1)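 Cells kept in DMEM with 10% foetal calf serum, penicillin and streptomycin, at 37 °C under 5% CO2. For assays serum lowered to 3%. Cells treated with test material at 0.04–60 µM for 24 h, then MTT (250 µg/mL) for 3 h. Formazan OD read at 570 nm. IC50 by non-linear regression, mean of triplicates. BEZ-235 as positive control.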

[1] = Cytotoxicity against human HCT116 cells after 24 hrs by MTT assay; format: functional, cell-based; details: HCT-116, 24 h; how it was run: as §1
T47D = assay: Cytotoxicity against human T47D cells after 24 hrs by MTT assay; format: functional, cell-based; how it was run: as §1
COLO 205 [2] = assay: Cytotoxicity against human COLO205 cells after 24 hrs by MTT assay; format: functional, cell-based; details: COLO 205, 24 h; how it was run: as §1
[3] = Cytotoxicity against human PC3 cells after 24 hrs by MTT assay; format: functional, cell-based; details: PC-3, 24 h; how it was run: as §1
[4] = Cytotoxicity against human NCI-H322 cells after 24 hrs by MTT assay; format: functional, cell-based; details: NCI-H322, 24 h; how it was run: as §1
COLO 205 [5] = assay: Induction of mitochondrial membrane potential loss in human COLO205 cells at 1 uM after 48 hrs by Rh-123 staining based flow cytometry (reference value: 12.4%); format: functional
COLO 205 [6] = assay: Induction of cell cycle arrest in human COLO205 cells assessed as accumulation at G2 phase at 1 uM after 48 hrs by propidium iodide staining based flow cytometry (reference value: 13.2%); format: functional
COLO 205 [7] = assay: Induction of cell cycle arrest in human COLO205 cells assessed as accumulation at G1 phase at 1 uM after 48 hrs by propidium iodide staining based flow cytometry (reference value: 45.7%); format: functional
COLO 205 [8] = assay: Induction of cell cycle arrest in human COLO205 cells assessed as accumulation at S phase at 1 uM after 48 hrs by propidium iodide staining based flow cytometry (reference value: 13.8%); format: functional
COLO 205 [9] = assay: Induction of apoptosis in human COLO205 cells assessed as accumulation at subG1 phase at 1 uM after 48 hrs by propidium iodide staining based flow cytometry (reference value: 12%); format: functional
A549 = assay: Cytotoxicity against human A549 cells after 24 hrs by MTT assay; format: functional, cell-based; details: A549, 24 h; how it was run: as §1

| Structure (SMILES) | IC50 (A-431) [µM] | IC50 [1] [µM] | IC50 (T47D) [µM] | IC50 (COLO 205 [2]) [µM] | IC50 [3] [µM] | IC50 [4] [µM] | Activity (COLO 205 [5]) [%] | Activity (COLO 205 [6]) [%] | Activity (COLO 205 [7]) [%] | Activity (COLO 205 [8]) [%] | Activity (COLO 205 [9]) [%] | IC50 (A549) [µM] |
| --- | --- | --- | --- | --- | --- | --- | --- | --- | --- | --- | --- | --- |
| COc1ccc(/C=C\C(=O)O)c(OCc2cn(-c3ccc(CO)cc3)nn2)c1CC=C(C)C | 16.4 | 31.7 | 40 | 19.3 | 28.3 | 27.1 |  |  |  |  |  |  |
| CC[C@@]1(O)C(=O)OCc2c1cc1n(c2=O)Cc2cc3ccccc3nc2-1 [CAMPTOTHECIN] |  |  |  |  |  |  | 30.8 | 2.2 | 11 | 4.9 | 69.4 |  |
| COc1ccc(/C=C\C(=O)O)c(OCc2cn(P(=O)(Oc3ccccc3)Oc3ccccc3)nn2)c1CC=C(C)C | 43.3 | 35.5 | 30.6 |  | 36.2 |  |  |  |  |  |  |  |
| COc1ccccc1-n1cc(COc2c(/C=C\C(=O)O)ccc(OC)c2CC=C(C)C)nn1 | 32.6 | 32.2 |  | 12.2 |  | 41.5 |  |  |  |  |  | 43 |
| COc1ccc2ccc(=O)oc2c1CC=C(C)C [OSTHOLE] | 23.2 | 30.2 | 42.4 | > 60 | 24.8 | 30.9 |  |  |  |  |  | 46.2 |
| COc1ccc(/C=C\C(=O)O)c(OCc2cn(-c3cccnc3Cl)nn2)c1CC=C(C)C | 32.6 | 23 |  |  |  | 42.2 |  |  |  |  |  | 5.6 |
| COc1ccc(/C=C\C(=O)O)c(OCc2cn(-c3ccc(C#N)cc3)nn2)c1CC=C(C)C | 23 | 21 | 10.2 | 32 |  | 18.6 |  |  |  |  |  | 42.2 |
| COc1ccc(/C=C\C(=O)O)c(OCc2cn(-c3ccccc3C#N)nn2)c1CC=C(C)C | 10.3 | 38.3 | 8.8 | 3.2 |  | 14.4 |  |  |  |  |  | 38.6 |
| COc1ccc(/C=C\C(=O)O)c(OCc2cn(CC(O)c3ccccc3)nn2)c1CC=C(C)C (stereo not drawn) |  | 45.3 | 17.3 | 43 | 14.2 | 35.4 |  |  |  |  |  |  |
| COc1ccc(/C=C\C(=O)O)c(OCc2cn(-c3ccc(NC(=O)c4ccccc4)cc3)nn2)c1CC=C(C)C | 21.2 | 16.4 | 23.3 | 20.3 |  | 17.2 |  |  |  |  |  | 42.7 |
| Cn1c(=O)n(-c2ccc(C(C)(C)C#N)cc2)c2c3cc(-c4cnc5ccccc5c4)ccc3ncc21 [DACTOLISIB] | 12.5 | 0.044 | 11.2 |  | 12.3 | 10.3 |  |  |  |  |  |  |
| COc1ccc(/C=C\C(=O)O)c(OCc2cn(-c3ccccc3I)nn2)c1CC=C(C)C | 32.7 | 23.1 |  |  |  | 42.3 |  |  |  |  |  | 2.2 |

Source: ChEMBL document CHEMBL3352770, “Click chemistry inspired synthesis and bioevaluation of novel triazolyl derivatives of osthol as potent cytotoxic agents” (Eur J Med Chem, 2014)
